Among the data in ChEMBL document CHEMBL1138987, “Development of cyclic gamma-MSH analogues with selective hMC3R agonist and hMC3R/hMC5R antagonist activities” (J Med Chem, 2006) are EC50, IC50 and %max values, retold here.

For assay [1], the target named is T1, Melanocortin receptor 3 (Homo sapiens, UniProt P41968). Kind of assay: Activity against hMC3R transfected in HEK293 cells by intracellular cAMP accumulation. Format: functional, cell-based. The method in brief: (§1)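 HEK293 cells stably transfected with human receptor, grown to confluence in MEM with 10% FBS, seeded 48 h before assay. Cells preincubated 1 min at 37 °C in EBSS with IBMX (0.5 mM stock). Peptide added (10^-10 to 10^-5 M), 3 min at 37 °C. Stopped with ice-cold Tris/EDTA, boiled, cAMP measured by competitive binding kit. EC50 from nonlinear least-squares fit; mean of two experiments in triplicate.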
T1 sequence (P41968 whole entry): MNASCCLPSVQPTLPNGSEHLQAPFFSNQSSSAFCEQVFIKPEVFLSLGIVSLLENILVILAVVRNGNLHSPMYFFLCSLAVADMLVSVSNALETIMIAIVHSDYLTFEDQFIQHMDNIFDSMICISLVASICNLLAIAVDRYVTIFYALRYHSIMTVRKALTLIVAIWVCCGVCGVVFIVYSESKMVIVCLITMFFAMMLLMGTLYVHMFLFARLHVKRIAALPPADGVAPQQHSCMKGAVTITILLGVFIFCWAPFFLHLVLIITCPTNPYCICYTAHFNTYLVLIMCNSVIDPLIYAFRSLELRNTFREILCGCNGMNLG

Assay [2] deals with T2, Melanocortin receptor 4 (Homo sapiens, UniProt P32245). Kind of assay: Activity against hMC4R transfected in HEK293 cells by intracellular cAMP accumulation. Format: functional, cell-based. The method, boiled down: as §1
T2 sequence (P32245 whole entry): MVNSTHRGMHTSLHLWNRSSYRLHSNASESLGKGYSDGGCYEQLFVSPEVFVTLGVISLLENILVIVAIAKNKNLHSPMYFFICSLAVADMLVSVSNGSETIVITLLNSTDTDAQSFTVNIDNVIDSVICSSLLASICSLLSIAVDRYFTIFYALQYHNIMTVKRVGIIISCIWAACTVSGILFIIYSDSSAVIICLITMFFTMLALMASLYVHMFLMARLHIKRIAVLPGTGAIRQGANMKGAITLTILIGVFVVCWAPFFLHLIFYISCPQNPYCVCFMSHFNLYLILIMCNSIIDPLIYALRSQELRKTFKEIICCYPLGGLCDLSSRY
On the technique in general: Changes in cAMP serve as a functional read-out for many G protein-coupled receptors.

Assay [3] has as its target T3, Melanocyte-stimulating hormone receptor (Homo sapiens, UniProt Q01726). Briefly: Inhibitory activity against hMC1R transfected in HEK293 cells. In kind it is cell-based. The method, boiled down: (§2)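 Competition binding on whole HEK293 cells stably expressing the human receptor, seeded 48 h prior. Binding buffer was MEM, 25 mM HEPES pH 7.4, 0.2% BSA, 1,10-phenanthroline, leupeptin and bacitracin. Cells washed and lysed, then gamma counted. IC50 from nonlinear least-squares fit; mean of two experiments in triplicate.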
Target sequence in this assay (Q01726 whole entry): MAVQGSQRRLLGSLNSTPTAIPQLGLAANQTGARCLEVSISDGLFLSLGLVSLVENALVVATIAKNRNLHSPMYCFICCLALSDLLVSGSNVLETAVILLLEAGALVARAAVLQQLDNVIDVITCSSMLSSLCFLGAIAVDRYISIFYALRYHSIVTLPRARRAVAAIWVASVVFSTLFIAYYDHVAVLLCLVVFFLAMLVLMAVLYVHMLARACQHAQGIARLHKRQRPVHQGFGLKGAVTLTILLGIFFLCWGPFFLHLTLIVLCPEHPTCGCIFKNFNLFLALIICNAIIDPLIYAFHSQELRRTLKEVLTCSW

The target of assay [4] is T4, Melanocortin receptor 5 (Homo sapiens, UniProt P33032). Kind of assay: Activity against hMC5R transfected in HEK293 cells by intracellular cAMP accumulation. In kind it is functional, cell-based. The method, boiled down: as §1
T4 sequence (P33032 whole entry): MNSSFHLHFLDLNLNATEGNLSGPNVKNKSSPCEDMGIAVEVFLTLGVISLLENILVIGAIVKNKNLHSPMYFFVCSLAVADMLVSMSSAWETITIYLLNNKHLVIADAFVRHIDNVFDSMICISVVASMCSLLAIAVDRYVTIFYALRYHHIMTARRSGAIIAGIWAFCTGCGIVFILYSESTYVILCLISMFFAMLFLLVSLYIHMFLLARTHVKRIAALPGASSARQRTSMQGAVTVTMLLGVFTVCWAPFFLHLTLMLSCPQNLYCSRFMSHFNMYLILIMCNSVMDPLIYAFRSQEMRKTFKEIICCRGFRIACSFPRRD
The target of assay [5] is T3, Melanocyte-stimulating hormone receptor. Briefly: Activity against hMC1R transfected in HEK293 cells by intracellular cAMP accumulation. Format: functional, cell-based. The method, boiled down: as §1
Assay [6] addresses T2, Melanocortin receptor 4. Kind of assay: Inhibitory activity against hMC4R transfected in HEK293 cells. Format: cell-based. The method in brief: as §2
The target of assay [7] is T1, Melanocortin receptor 3. Briefly: Inhibitory activity against hMC3R transfected in HEK293 cells. Format: cell-based. The method, boiled down:
as §2

For assay [8], the target named is T4, Melanocortin receptor 5. Briefly: Inhibitory activity against hMC5R transfected in HEK293 cells. Format: cell-based. The method, boiled down: as §2

One may read the EC50 as the concentration giving half of the maximal effect. One may read the IC50 as the concentration needed to halve the response being measured. The low end stands for greater potency in that assay, the high end for weaker potency in that assay.

Consider `CCCC[C@@H]1NC(=O)CC[C@@H](C(N)=O)NC(=O)[C@H](Cc2c[nH]c3ccccc23)NC(=O)[C@H](CCCN=C(N)N)NC(=O)[C@@H](Cc2ccc3ccccc3c2)NC(=O)[C@H](CC(=O)O)NC1=O`, for which the EC50 in assay [1], in assay [2], in assay [4] and in assay [5] was greater than 10000 nM each time. The IC50 in assay [3] was greater than 10000 nM; in assay [6], 170 nM; in assay [7] it was 820 nM; in assay [8] it was 220 nM.
In the case of `CCCC[C@@H]1NC(=O)CC[C@@H](C(N)=O)NC(=O)[C@H](Cc2c[nH]c3ccccc23)NC(=O)[C@H](CCCN=C(N)N)NC(=O)[C@@H](Cc2ccccc2)NC(=O)[C@H](CCC(=O)O)NC1=O`, the EC50 in assay [1] is 4300 nM; in assay [2], greater than 10000 nM; in assay [4], greater than 10000 nM; in assay [5], greater than 10000 nM. Further, the IC50 in assay [3] was greater than 10000 nM; in assay [6] it was greater than 10000 nM; in assay [7], 1200 nM; in assay [8] it was 3060 nM.
For the compound `CCCC[C@@H]1NC(=O)CC[C@@H](C(N)=O)NC(=O)[C@H](Cc2c[nH]c3ccccc23)NC(=O)[C@H](CCCN=C(N)N)NC(=O)[C@@H](Cc2ccccc2)NC(=O)[C@@H](CCC(=O)O)NC1=O`, the %max was found to be 54% in assay [1], 0% in assay [2], 0% in assay [4] and 0% in assay [5].
`CCCC[C@@H]1NC(=O)CC[C@@H](C(N)=O)NC(=O)[C@H](Cc2c[nH]c3ccccc23)NC(=O)[C@H](CCCN=C(N)N)NC(=O)[C@@H](Cc2ccc3ccccc3c2)NC(=O)[C@@H](CC(=O)O)NC1=O`: the %max in assay [1], in assay [2], in assay [4] and in assay [5] was 0% in each case.
On to `CCCC[C@@H]1NC(=O)CC[C@@H](C(N)=O)NC(=O)[C@H](Cc2c[nH]c3ccccc23)NC(=O)[C@H](CCCN=C(N)N)NC(=O)[C@@H](Cc2ccc3ccccc3c2)NC(=O)[C@H](Cc2cnc[nH]2)NC1=O`, for which the EC50 in assay [1], in assay [2], in assay [4] and in assay [5] was greater than 10000 nM throughout. Also, the IC50 in assay [3] is greater than 10000 nM; in assay [6], 100 nM; in assay [7], 12 nM; in assay [8], 2.3 nM.
As for `CCCC[C@@H]1NC(=O)CC[C@@H](C(N)=O)NC(=O)[C@H](Cc2c[nH]c3ccccc23)NC(=O)[C@H](CCCN=C(N)N)NC(=O)[C@@H](Cc2ccccc2)NC(=O)[C@H](CCCC)NC1=O`, the %max stood at 27% in assay [1], 50% in assay [2], 0% in assay [4] and 0% in assay [5]. The 50% effective concentration (EC50) was 300 nM in assay [1], greater than 1000 nM in assay [2], greater than 10000 nM in assay [4] and greater than 10000 nM in assay [5]. In addition, the IC50 in assay [3] is greater than 10000 nM; in assay [6], 600 nM; in assay [7], 250 nM; in assay [8], 70 nM.
Consider `CCCC[C@@H]1NC(=O)CC[C@@H](C(N)=O)NC(=O)[C@H](Cc2c[nH]c3ccccc23)NC(=O)[C@H](CCCN=C(N)N)NC(=O)[C@@H](Cc2ccc3ccccc3c2)NC(=O)[C@H](CCCN=C(N)N)NC1=O`, for which the EC50 was greater than 10000 nM in assay [1], 530 nM in assay [2], greater than 10000 nM in assay [4] and greater than 10000 nM in assay [5]. Also, the IC50 came to 1500 nM in assay [3], 77 nM in assay [6], 2.6 nM in assay [7] and 2.3 nM in assay [8].
On to `CCCC[C@@H]1NC(=O)CC[C@@H](C(N)=O)NC(=O)[C@H](Cc2c[nH]c3ccccc23)NC(=O)[C@H](CCCN=C(N)N)NC(=O)[C@@H](Cc2ccccc2)NC(=O)[C@@H](CCC(N)=O)NC1=O`, for which the %max in assay [1] turned out to be 60%; in assay [2], 0%; in assay [4] it was 8%; in assay [5], 20%.
`CCCC[C@@H]1NC(=O)CC[C@@H](C(N)=O)NC(=O)[C@H](Cc2c[nH]c3ccccc23)NC(=O)[C@H](CCCN=C(N)N)NC(=O)[C@@H](Cc2ccccc2)NC(=O)[C@H](Cc2c[nH]cn2)NC1=O`: the %max in assay [1] turned out to be 147%; in assay [2] it was 48%; in assay [4], 0%; in assay [5] it was 0%. In addition, the EC50 in assay [1] is 37 nM; in assay [2], 2000 nM; in assay [4], greater than 10000 nM; in assay [5], greater than 10000 nM. Moreover, the IC50 was greater than 10000 nM in assay [3], 170 nM in assay [6], 560 nM in assay [7] and 100 nM in assay [8].
As to `CCCC[C@@H]1NC(=O)CC[C@@H](C(N)=O)NC(=O)[C@H](Cc2c[nH]c3ccccc23)NC(=O)[C@H](CCCN=C(N)N)NC(=O)[C@@H](Cc2ccc3ccccc3c2)NC(=O)[C@H](CCCC)NC1=O`, the %max amounted to 0% in assay [1], 31% in assay [2], 10% in assay [4] and 0% in assay [5]. For the same compound, the EC50 in assay [1] was greater than 10000 nM; in assay [2], 340 nM; in assay [4] it was 200 nM; in assay [5], greater than 1000 nM. Besides, the IC50 in assay [3] is 3000 nM; in assay [6], 16 nM; in assay [7] it was 6 nM; in assay [8] it was 3.8 nM.
For the compound `CCCC[C@@H]1NC(=O)CC[C@@H](C(N)=O)NC(=O)[C@H](Cc2c[nH]c3ccccc23)NC(=O)[C@H](CCCN=C(N)N)NC(=O)[C@@H](Cc2ccc3ccccc3c2)NC(=O)[C@H](CCC(=O)O)NC1=O`, the %max in assay [1] turned out to be 7%; in assay [2], 0%; in assay [4] it was 0%; in assay [5] it was 0%. The EC50 is 2800 nM in assay [1], greater than 10000 nM in assay [2], greater than 10000 nM in assay [4] and greater than 10000 nM in assay [5]. Moreover, the IC50 in assay [3] was greater than 10000 nM; in assay [6], 34 nM; in assay [7], 140 nM; in assay [8], 44 nM.
For `CCCC[C@@H]1NC(=O)CC[C@@H](C(N)=O)NC(=O)[C@H](Cc2c[nH]c3ccccc23)NC(=O)[C@H](CCCN=C(N)N)NC(=O)[C@@H](Cc2ccccc2)NC(=O)[C@H](CC(=O)O)NC1=O`, the %max in assay [1], in assay [2], in assay [4] and in assay [5] was 0% in each case. In addition, the EC50 in assay [1], in assay [2], in assay [4] and in assay [5] was greater than 10000 nM throughout. Also, the IC50 in assay [3] is greater than 10000 nM; in assay [6] it was 150 nM; in assay [7], greater than 10000 nM; in assay [8], greater than 10000 nM.
As to `CCCC[C@@H]1NC(=O)CC[C@@H](C(N)=O)NC(=O)[C@H](Cc2c[nH]c3ccccc23)NC(=O)[C@H](CCCN=C(N)N)NC(=O)[C@@H](Cc2ccc3ccccc3c2)NC(=O)[C@H](CCC(N)=O)NC1=O`, the %max worked out at 0% in assay [1], 50% in assay [2], 0% in assay [4] and 0% in assay [5]. For the same compound, the EC50 in assay [1] was greater than 10000 nM; in assay [2] it was 130 nM; in assay [4], greater than 10000 nM; in assay [5], greater than 1000 nM. The IC50 is 1000 nM in assay [3], 65 nM in assay [6], 1.4 nM in assay [7] and 1.4 nM in assay [8].
For `CCCC[C@@H]1NC(=O)CC[C@@H](C(N)=O)NC(=O)[C@H](Cc2c[nH]c3ccccc23)NC(=O)[C@H](CCCN=C(N)N)NC(=O)[C@@H](Cc2ccc3ccccc3c2)NC(=O)[C@@H]2CCCN2C1=O`, the %max in assay [1], in assay [2], in assay [4] and in assay [5] was 0% throughout. For the same compound, the EC50 in assay [1], in assay [2], in assay [4] and in assay [5] was greater than 10000 nM throughout. The IC50 in assay [3] is greater than 10000 nM; in assay [6] it was 1000 nM; in assay [7], 13 nM; in assay [8], 10 nM.
Regarding `CCCC[C@@H]1NC(=O)CC[C@@H](C(N)=O)NC(=O)[C@H](Cc2c[nH]c3ccccc23)NC(=O)[C@H](CCCN=C(N)N)NC(=O)[C@@H](Cc2ccc3ccccc3c2)NC(=O)[C@H](Cc2c[nH]cn2)NC1=O`, the %max in assay [1], in assay [2], in assay [4] and in assay [5] was 0% each time.
Regarding `CCCC[C@@H]1NC(=O)CC[C@@H](C(N)=O)NC(=O)[C@H](Cc2c[nH]c3ccccc23)NC(=O)[C@H](CCCN=C(N)N)NC(=O)[C@@H](Cc2ccccc2)NC(=O)[C@H]2CCCN2C1=O`, the %max is 0% in assay [1], 0% in assay [2], 10% in assay [4] and 0% in assay [5].
As to `CCCC[C@@H]1NC(=O)CC[C@@H](C(N)=O)NC(=O)[C@H](Cc2c[nH]c3ccccc23)NC(=O)[C@H](CCCN=C(N)N)NC(=O)[C@@H](Cc2ccc3ccccc3c2)NC(=O)[C@@H](CCCN=C(N)N)NC1=O`, the %max in assay [1] was found to be 0%; in assay [2], 10%; in assay [4] it was 0%; in assay [5], 0%.
As to `CCCC[C@@H]1NC(=O)CC[C@@H](C(N)=O)NC(=O)[C@H](Cc2c[nH]c3ccccc23)NC(=O)[C@H](CCCN=C(N)N)NC(=O)[C@@H](Cc2ccccc2)NC(=O)[C@@H](CCCN=C(N)N)NC1=O`, the %max in assay [1] worked out at 112%; in assay [2] it was 63%; in assay [4] it was 0%; in assay [5], 0%.
